Key:
[1] = Cmax in children of >2-6 yrs age at risk for fungal infection at 2.5 mg/kg, iv in 0.1 g/kg hydroxypropyl-beta-cyclodextrin administered as single dose; format: ADME, organism-based; parameters: dose 2.5 mg/kg, route intravenous; details: human, in vivo
How it was run: (§1)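 Single 1-h IV infusion. Plasma sampled from the contralateral limb predose and at 1–120 h (>2 y) or 1–96 h (<2 y). Itraconazole was extracted with internal standard and quantified by C18 HPLC with UV 263 nm detection, linear range 2–2,000 ng/ml. Noncompartmental analysis: Cmax by inspection, AUC0-24 by trapezoidal rule, AUC extrapolated via λz, CL and Vz from AUC0-∞.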

Homo sapiens [2] = experiment: Cmax in children of >6-12 yrs age at risk for fungal infection assessed as hydroxyitraconazole level at 2.5 mg/kg, iv in 0.1 g/kg hydroxypropyl-beta-cyclodextrin administered as single dose; format: ADME, organism-based; parameters: dose 2.5 mg/kg, route intravenous; details: in vivo
How it was run: (§2)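 Single constant-rate IV infusion over 1 h. Heparinised venous plasma was drawn predose and at 1–120 h (>2 yr) or 1–96 h (<2 yr, randomised to the itraconazole/metabolite arm), then stored at –20°C. Analysis used borate-buffered liquid-liquid extraction with internal standard, C18 HPLC and UV detection at 263 nm, linear 5–5,000 ng/ml. Individual Cmax was read by visual inspection, noncompartmental.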

[3] = Half life in children of >6-12 yrs age at risk for fungal infection at 2.5 mg/kg, iv in 0.1 g/kg hydroxypropyl-beta-cyclodextrin administered as single dose; format: ADME, organism-based; parameters: dose 2.5 mg/kg, route intravenous; details: human, in vivo; how it was run: as §1
[4] = AUC (0 to 24 hrs) in children of >6-12 yrs age at risk for fungal infection at 2.5 mg/kg, iv in 0.1 g/kg hydroxypropyl-beta-cyclodextrin administered as single dose; format: ADME, organism-based; parameters: time < 24 hr, dose 2.5 mg/kg, route intravenous; details: human, plasma; how it was run: as §1
[5] = Cmax in children of >6-12 yrs age at risk for fungal infection at 2.5 mg/kg, iv in 0.1 g/kg hydroxypropyl-beta-cyclodextrin administered as single dose; format: ADME, organism-based; parameters: dose 2.5 mg/kg, route intravenous; details: human, in vivo; how it was run: as §1
[6] = AUC (0 to 24 hrs) in human at risk for fungal infection at 2.5 mg/kg, iv in 0.1 g/kg hydroxypropyl-beta-cyclodextrin administered as single dose; format: ADME, organism-based; parameters: time < 24 hr, dose 2.5 mg/kg, route intravenous; details: plasma; how it was run: as §1
Homo sapiens [7] = experiment: Cmax in infants of 0.6-2 yrs age at risk for fungal infection assessed as hydroxyitraconazole level at 2.5 mg/kg, iv in 0.1 g/kg hydroxypropyl-beta-cyclodextrin administered as single dose; format: ADME, organism-based; parameters: dose 2.5 mg/kg, route intravenous; details: in vivo; how it was run: as §2
Homo sapiens [8] = experiment: Half life in human at risk for fungal infection assessed as hydroxyitraconazole level at 2.5 mg/kg, iv in 0.1 g/kg hydroxypropyl-beta-cyclodextrin administered as single dose; format: ADME, organism-based; parameters: dose 2.5 mg/kg, route intravenous; details: in vivo
How it was run: (§3)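 Single 1-h constant-rate IV infusion. Venous plasma sampled predose and to 120 h (>2 y) or 96 h (<2 y), then stored at –20°C. Hydroxyitraconazole was measured by borate/isoamylalcohol-heptane extraction, HCl back-extraction, C18 HPLC and UV 263 nm, with a linear range of 5–5,000 ng/ml. Noncompartmental analysis: Cmax and tmax by inspection, AUC0-24 by trapezoidal rule.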

[9] = AUC (0 to 24 hrs) in adolescents of >12-16 yrs age at risk for fungal infection at 2.5 mg/kg, iv in 0.1 g/kg hydroxypropyl-beta-cyclodextrin administered as single dose; format: ADME, organism-based; parameters: time < 24 hr, dose 2.5 mg/kg, route intravenous; details: human, plasma; how it was run: as §1
[10] = Apparent volume of distribution in children of >6-12 yrs age at risk for fungal infection at 2.5 mg/kg, iv in 0.1 g/kg hydroxypropyl-beta-cyclodextrin administered as single dose; format: ADME, organism-based; parameters: dose 2.5 mg/kg, route intravenous; details: human, in vivo; how it was run: as §1
Homo sapiens [11] = experiment: Tmax in infants of 0.6-2 yrs age at risk for fungal infection assessed as hydroxyitraconazole level at 2.5 mg/kg, iv in 0.1 g/kg hydroxypropyl-beta-cyclodextrin administered as single dose; format: ADME, organism-based; parameters: dose 2.5 mg/kg, route intravenous; details: in vivo; how it was run: as §3
[12] = Cmax in adolescents of >12-16 yrs age at risk for fungal infection at 2.5 mg/kg, iv in 0.1 g/kg hydroxypropyl-beta-cyclodextrin administered as single dose; format: ADME, organism-based; parameters: dose 2.5 mg/kg, route intravenous; details: human, in vivo; how it was run: as §1
[13] = Half life in infants of 0.6-2 yrs age at risk for fungal infection at 2.5 mg/kg, iv in 0.1 g/kg hydroxypropyl-beta-cyclodextrin administered as single dose; format: ADME, organism-based; parameters: dose 2.5 mg/kg, route intravenous; details: human, in vivo; how it was run: as §1
Homo sapiens [14] = experiment: AUC (0 to 24 hrs) in children of >2-6 yrs age at risk for fungal infection assessed as hydroxyitraconazole level at 2.5 mg/kg, iv in 0.1 g/kg hydroxypropyl-beta-cyclodextrin administered as single dose; format: ADME, organism-based, Plasma; parameters: time < 24 hr, dose 2.5 mg/kg, route intravenous; details: in vivo; how it was run: as §3
[15] = Apparent volume of distribution in adolescents of >12-16 yrs age at risk for fungal infection at 2.5 mg/kg, iv in 0.1 g/kg hydroxypropyl-beta-cyclodextrin administered as single dose; format: ADME, organism-based; parameters: dose 2.5 mg/kg, route intravenous; details: human, in vivo; how it was run: as §1
Homo sapiens [16] = experiment: AUC (0 to 24 hrs) in infants of 0.6-2 yrs age at risk for fungal infection assessed as hydroxyitraconazole level at 2.5 mg/kg, iv in 0.1 g/kg hydroxypropyl-beta-cyclodextrin administered as single dose; format: ADME, organism-based, Plasma; parameters: time < 24 hr, dose 2.5 mg/kg, route intravenous; details: in vivo; how it was run: as §3
[17] = Clearance in infants of 0.6-2 yrs age at risk for fungal infection at 2.5 mg/kg, iv in 0.1 g/kg hydroxypropyl-beta-cyclodextrin administered as single dose; format: ADME, organism-based; parameters: dose 2.5 mg/kg, route intravenous; details: human, in vivo; how it was run: as §1
[18] = Clearance in children of >6-12 yrs age at risk for fungal infection at 2.5 mg/kg, iv in 0.1 g/kg hydroxypropyl-beta-cyclodextrin administered as single dose; format: ADME, organism-based; parameters: dose 2.5 mg/kg, route intravenous; details: human, in vivo; how it was run: as §1
Homo sapiens [19] = experiment: Half life in infants of 0.6-2 yrs age at risk for fungal infection assessed as hydroxyitraconazole level at 2.5 mg/kg, iv in 0.1 g/kg hydroxypropyl-beta-cyclodextrin administered as single dose; format: ADME, organism-based; parameters: dose 2.5 mg/kg, route intravenous; details: in vivo; how it was run: as §3
[20] = Clearance in adolescents of >12-16 yrs age at risk for fungal infection at 2.5 mg/kg, iv in 0.1 g/kg hydroxypropyl-beta-cyclodextrin administered as single dose; format: ADME, organism-based; parameters: dose 2.5 mg/kg, route intravenous; details: human, in vivo; how it was run: as §1
Homo sapiens [21] = experiment: AUC (0 to 24 hrs) in children of >6-12 yrs age at risk for fungal infection assessed as hydroxyitraconazole level at 2.5 mg/kg, iv in 0.1 g/kg hydroxypropyl-beta-cyclodextrin administered as single dose; format: ADME, organism-based, Plasma; parameters: time < 24 hr, dose 2.5 mg/kg, route intravenous; details: in vivo; how it was run: as §3
Homo sapiens [22] = experiment: AUC (0 to 24 hrs) in children of >2-6 yrs age at risk for fungal infection at 2.5 mg/kg, iv in 0.1 g/kg hydroxypropyl-beta-cyclodextrin administered as single dose; format: ADME, organism-based, Plasma; parameters: time < 24 hr, dose 2.5 mg/kg, route intravenous; details: in vivo; how it was run: as §1
Homo sapiens [23] = experiment: Cmax in human at risk for fungal infection assessed as hydroxyitraconazole level at 2.5 mg/kg, iv in 0.1 g/kg hydroxypropyl-beta-cyclodextrin administered as single dose; format: ADME, organism-based; parameters: dose 2.5 mg/kg, route intravenous; details: in vivo; how it was run: as §2

Cmax [1]: 1550 ng/mL
Cmax (Homo sapiens [2]): 277 ng/mL
half-life [3]: 17.2 h
AUC(0-t) at 24 h [4]: 3760 ng·h/mL
Cmax [5]: 785 ng/mL
AUC(0-t) at 24 h [6]: 4920 ng·h/mL
Cmax (Homo sapiens [7]): 265 ng/mL
t1/2 (Homo sapiens [8]): 13.3 h
AUC(0-t) at 24 h [9]: 2670 ng·h/mL
Vd [10]: 13.9 L/kg
Tmax (Homo sapiens [11]): 4 h
Cmax [12]: 806 ng/mL
half-life [13]: 13.3 h
AUC (Homo sapiens [14]): 4249 ng·h/mL
Vd [15]: 28.5 L/kg
AUC (Homo sapiens [16]): 4155 ng·h/mL
clearance [17]: 19.1 mL/min/kg
clearance [18]: 10.3 mL/min/kg
t1/2 (Homo sapiens [19]): 16.6 h
clearance [20]: 12.9 mL/min/kg
AUC (Homo sapiens [21]): 4166 ng·h/mL
AUC (Homo sapiens [22]): 9510 ng·h/mL
Cmax (Homo sapiens [23]): 293 ng/mL
SMILES: CCC(C)n1ncn(-c2ccc(N3CCN(c4ccc(OCC5COC(Cn6cncn6)(c6ccc(Cl)cc6Cl)O5)cc4)CC3)cc2)c1=O (stereo not drawn) [ITRACONAZOLE]
